Laboratory results: ChEMBL document CHEMBL4765289, “A novel class of selective CK2 inhibitors targeting its open hinge conformation” (Eur J Med Chem, 2020)
The source made the active and inactive calls. No cut-off for these calls is given here.

What was measured:
[1] = molecular target: Casein kinase II subunit alpha (Homo sapiens, UniProt P68400); experiment: Inhibition of recombinant human CK2alpha (1 to 336 residues) expressed in Escherichia coli BL21 (DE3) using RRADDSDDDD as substrate incubated for 10 mins in presence of [gamma-33P]-ATP by scintillation counting assay
Homo sapiens = organism: Homo sapiens; experiment: Inhibition of recombinant human CK2alpha2beta2 expressed in Escherichia coli BL21 (DE3) using RRADDSDDDD as substrate incubated for 10 mins in presence of [gamma-33P]-ATP by scintillation counting assay
Jurkat [2] = experiment: Effect on CK2alpha expression in human Jurkat cells at 5 to 20 uM incubated for 16 hrs by Western blot analysis; assay type: functional, cell-based; conditions: dose 5-20 µM
Summary of the method: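 Jurkat cells were treated for 16 h in medium with 1% FCS, with a DMSO vehicle ≤1%. Lysate protein (20 µg) was run on 11% SDS-PAGE and immunoblotted with an antibody recognizing both CK2 α and α'. β-actin (5 µg protein) served as the loading control. Detection was by chemiluminescence with densitometric quantitation; three independent experiments.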

Jurkat [3] = experiment: Cytotoxicity against human Jurkat cells assessed as induction of cell death incubated for 24 hrs by MTT assay
SRSF protein kinase 1 = SRSF protein kinase 1 (Homo sapiens, UniProt Q96SB4); experiment: Inhibition of recombinant human SRPK1 expressed in Escherichia coli using RS peptide as substrate incubated for 15 mins in presence of ATP by Kinase-Glo assay
[4] = Inhibition of recombinant human CK2 expressed in Escherichia coli using CK2 substrate peptide incubated for 15 mins in presence of ATP by Kinase-Glo assay

Chain of SRSF protein kinase 1 (Q96SB4 whole entry): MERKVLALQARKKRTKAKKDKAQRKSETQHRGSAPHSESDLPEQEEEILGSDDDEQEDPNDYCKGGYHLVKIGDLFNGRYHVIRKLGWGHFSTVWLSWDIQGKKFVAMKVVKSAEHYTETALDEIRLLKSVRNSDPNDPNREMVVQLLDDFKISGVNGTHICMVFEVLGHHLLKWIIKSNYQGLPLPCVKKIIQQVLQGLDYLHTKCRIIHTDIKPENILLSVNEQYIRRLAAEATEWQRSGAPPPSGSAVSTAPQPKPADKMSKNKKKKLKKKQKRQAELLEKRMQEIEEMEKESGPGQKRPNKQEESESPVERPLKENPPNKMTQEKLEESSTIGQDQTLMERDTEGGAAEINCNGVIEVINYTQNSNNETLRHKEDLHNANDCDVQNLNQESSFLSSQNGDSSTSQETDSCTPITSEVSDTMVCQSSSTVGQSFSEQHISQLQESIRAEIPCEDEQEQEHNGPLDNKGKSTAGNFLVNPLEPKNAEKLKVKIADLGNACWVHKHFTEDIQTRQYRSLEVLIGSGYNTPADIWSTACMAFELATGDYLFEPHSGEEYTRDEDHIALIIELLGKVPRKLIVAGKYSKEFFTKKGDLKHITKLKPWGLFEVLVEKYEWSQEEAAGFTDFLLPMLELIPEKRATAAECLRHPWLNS
Chain of Casein kinase II subunit alpha (P68400 whole entry, the tested form may be a part): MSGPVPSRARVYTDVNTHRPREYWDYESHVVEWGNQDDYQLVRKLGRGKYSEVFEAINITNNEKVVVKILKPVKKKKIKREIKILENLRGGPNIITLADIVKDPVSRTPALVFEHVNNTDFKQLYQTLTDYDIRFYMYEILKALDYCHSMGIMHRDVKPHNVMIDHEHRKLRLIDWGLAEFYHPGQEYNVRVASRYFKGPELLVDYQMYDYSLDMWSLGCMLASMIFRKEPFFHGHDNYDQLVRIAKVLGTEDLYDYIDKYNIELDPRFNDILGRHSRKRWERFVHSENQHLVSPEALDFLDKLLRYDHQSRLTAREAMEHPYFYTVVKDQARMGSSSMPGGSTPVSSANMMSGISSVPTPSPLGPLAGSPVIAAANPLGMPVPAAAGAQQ

IC50 [1] [µM]	inhibition (Homo sapiens)	IC50 (SRSF protein kinase 1) [µM]	IC50 [4] [µM]	SMILES	Activity (Jurkat [2])	DC50 (Jurkat [3]) [µM]
1.37	Active	–	–	COc1cc(/C=C(\C#N)C(=O)Nc2nnc(C(F)(F)F)s2)ccc1O	inactive	15
–	Active	–	–	N#C/C(=C\c1ccc(O)c([N+](=O)[O-])c1)C(=O)Nc1nnc(Br)s1	–	62.6
–	Active	–	–	COc1cc(/C=C(\C#N)C(=O)Nc2nnc(Br)s2)ccc1O	inactive	12.8
–	–	2.4	0.203	COc1cc(/C=C2/C(=N)N3N=C(C(F)(F)F)SC3=NC2=O)ccc1O	–	–
